D1 allo mod: D1 CRE-luciferase signal change, two-sided – cell-based, HEK293 D1, dopamine EC30, D1 allosteric modulator project, primary screen | AID 641, 2007 | D(1A) dopamine receptor (Homo sapiens), P21728 | 58,000 tested, 5.9% active | dopamine EC30 potentiation; actives deviate in either direction | B-score at 10 µM;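 active = luminescence count or its row- and column-corrected plate score outside the 99.7% band of the plate's sample wells, on either side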
RORA act: activators of orphan receptor RORA, primary screen, cell-based, luminescence; Nuclear receptor ROR-alpha (Homo sapiens), P35398; 65,000 tested, 1.5% active; CHO-K1 Gal4-RORA LBD luciferase reporter; percent increase over mock-subtracted basal signal; activation, % at 10 µM; AID 560, 2006;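 active = activation above the mean of all tested compounds plus 3 SD, cut at about 49% in these data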
Target sequence (P35398 whole entry, looked up, the tested form may be a part): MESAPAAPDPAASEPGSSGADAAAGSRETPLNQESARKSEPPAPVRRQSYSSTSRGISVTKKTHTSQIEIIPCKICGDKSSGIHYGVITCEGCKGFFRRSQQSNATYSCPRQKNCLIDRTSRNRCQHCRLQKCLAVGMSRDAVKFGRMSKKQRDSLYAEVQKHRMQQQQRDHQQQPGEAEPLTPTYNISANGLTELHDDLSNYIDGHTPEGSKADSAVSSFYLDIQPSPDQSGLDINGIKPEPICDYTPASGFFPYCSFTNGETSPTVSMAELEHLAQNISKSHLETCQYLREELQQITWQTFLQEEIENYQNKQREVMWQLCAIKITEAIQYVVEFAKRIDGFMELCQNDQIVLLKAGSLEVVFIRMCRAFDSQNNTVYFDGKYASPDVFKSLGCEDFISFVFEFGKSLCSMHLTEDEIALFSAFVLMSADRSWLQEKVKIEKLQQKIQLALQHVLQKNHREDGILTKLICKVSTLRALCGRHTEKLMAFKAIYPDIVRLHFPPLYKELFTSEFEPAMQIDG
SF1 activator: activators of human SF-1, primary screen, cell-based, CHO-K1, Gal4-SF-1 LBD, luciferase luminescence | Steroidogenic factor 1 (Homo sapiens), Q13285 | CHO-K1 Gal4-SF-1 LBD luciferase reporter; % increase over DMSO SF-1-specific signal | activation, % at 10 µM | 65,000 tested, 1.9% active;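 active = activation above the mean activation of all tested compounds plus 3 SD, cut at about 50% in these data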
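Test system: CHO-K1 cells with Gal4–hSF-1 LBD chimera plus Gal4-driven luciferase; Input: 4,000 cells/well; Compound: 10 µM only; Times: 20 h compound treatment, 37 °C; Measured by: steady-glow luciferase luminescence, read after 15 min reagent incubation; Measure: percent activation versus DMSO; Control set: DMSO and mock-transfected background; Replicates: one test per compound.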
JNK3 blocker: JNK3 kinase activity inhibitors, primary screen, biochemical, human, purified enzyme | Mitogen-activated protein kinase 10 (Homo sapiens), P53779 | HTS | inhibition, % at 8 µM | 60,000 tested, 0.61% active | AID 746, 2007; in the data active = inhibition above about 17%
HEK293 NFkB inh: inhibitors of PMA/ionomycin-induced NF-kB reporter, primary screen, antigen receptor NF-kB inhibitor project, cell-based, HEK-293 luciferase reporter, luminescence; HEK-293 NF-kB luciferase reporter; inhibition, % at 3 µM; 62,000 tested, 0.21% active; AID 465, 2006;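 active = inhibition above the mean of all tested compounds plus 3 SD, cut at about 40% in these data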
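Material: HEK-293 cells with stable firefly luciferase reporter driven by four HIV NF-kB elements / Also added: PMA plus ionomycin mix as NF-kB-activating stimulus / Compound dosing: 3 µM once, 0.30% DMSO / Times: 1 h pretreatment, 16 h stimulation, 37 °C / Signal: luminescence / Evaluation: per-plate % inhibition versus controls / Benchmarks: DMSO and 10 µM reference inhibitor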
Of the large screens only hits and unclear results are named; the others gave an inactive call. Only some compounds are listed: those with a hit (about 7.9% of all), similar ones and a draw of the others.

CCOc1ccccc1NC(=O)c1cccc(NC(=O)c2ccco2)c1	HEK293 NFkB inh 42
Cc1ccc(OCc2ccc(C(=O)N3CCOCC3)cc2)cc1C	RORA act 52
Cn1cnc2c(sc3nc(N4CCOCC4)c4c(c32)CC(C)(C)OC4)c1=O	D1 allo mod 3.55
CCN1CCN(Cc2ccc(OCc3ccccc3)cc2)CC1	SF1 activator 57
O=C(O)c1cn[nH]c1-n1cnnn1	none (no result: D1 allo mod)
O=C(CSc1nnnn1Cc1ccccc1)Nc1ccc2c(c1)OCCO2	none
NC(=O)c1ccsc1NC(=O)c1nc(-c2ccccc2)n(-c2ccccc2)n1	none (no result: D1 allo mod)
Cc1ccc2[nH]c3c(c2c1)CCc1cn[nH]c1-3	JNK3 blocker 43.5
COc1ccccc1NC(=O)CN1C(=O)NC(CC(C)C)C1=O (stereo not given)	none
Cc1ccc(-c2nnn(CC(=O)N(Cc3cccs3)C(C(=O)NC(C)(C)C)c3ccc(C)o3)n2)o1 (stereo not given)	none
COc1cccc2c(=O)c(C(=O)NCc3cccs3)c[nH]c12	SF1 activator 119.2, JNK3 blocker 37.3
Cn1cccc1C(=O)OCC(=O)Nc1ccc2c(c1)CCC2	none
COc1ccc(CN2CCN(c3ccccn3)CC2)cc1OCc1ccccc1	none
Cc1nn(-c2ccccn2)c2c1-c1nc(N)ncc1CC2	RORA act 51.2
O=c1c2c3c(sc2nc2n1CCCS2)CCCC3	SF1 activator 71 (no result: D1 allo mod, HEK293 NFkB inh)
COc1ccc(-c2cc(C(=O)N3CCN(c4ccccn4)CC3)c3ccccc3n2)cc1	RORA act 73.6, SF1 activator 89.6 (no result: JNK3 blocker)
COc1cccc(C(=O)NCC(=O)n2nc(C)cc2C)c1	none (no result: D1 allo mod, HEK293 NFkB inh)
CCCCNc1ncnc2c1cnn2-c1ccccc1	D1 allo mod -3.6, RORA act 63
S=c1nc(-c2cccc(Br)c2)[nH][nH]1	none
O=C1C(=O)N(CCCN2CCOCC2)C(c2cccs2)/C1=C(/O)c1ccc2c(c1)OCO2 (stereo not given)	none (no result: JNK3 blocker)
CCOc1cc2[nH]c(=S)n(CCCCC(=O)NCc3ccco3)c(=O)c2cc1OCC	none (no result: JNK3 blocker)
Cc1nn(-c2ccccc2)c(C)c1NC(=O)c1cccs1	none
COc1cccc(C2C=C(c3ccc(OC)cc3OC)Nc3nnnn32)c1 (stereo not given)	none
CCn1c(COc2ccc3c(c2)CCCC3)nnc1SCC(=O)Nc1nccs1	none
Cc1nc(N)sc1-c1csc(Nc2ccccn2)n1	D1 allo mod -6.04, RORA act 57.1
O=c1sc(Nc2ccccc2)nc2ccsc12	RORA act 70, SF1 activator 56 (no result: JNK3 blocker)
CCCCC(CCC(=O)Nc1ccc(C(=O)OC)cc1)C(=O)O (stereo not given)	none (no result: D1 allo mod, HEK293 NFkB inh)
Cc1nc2c(c(=O)n1CCC(C)C)c1nc3ccccc3nc1n2Cc1ccc2c(c1)OCO2	D1 allo mod 8.8
Cc1sc2nc3n(c(=O)c2c1C)CCCS3	none
CCOc1ccc(N=C2NC(=O)C(CC(=O)O)S2)cc1 (stereo not given)	none (no result: D1 allo mod)
CCCNC(=O)c1cc(-c2ccc(OC)cc2)on1	none (no result: JNK3 blocker)
Cc1csc(NC(=O)c2cccs2)n1	SF1 activator 53
N#Cc1c(/N=C/c2ccco2)sc2c1CCCCC2	D1 allo mod -4.25, SF1 activator 81.6
O=C(Nc1ccccc1)N(O)c1ccc(Cl)cc1	SF1 activator 58.1
Fc1ccccc1N1CCN(CCCNc2ccc3nncn3n2)CC1	D1 allo mod -6.07
O=c1cc(Nc2ccc3c(c2)OCCO3)[nH]c(=O)n1-c1ccc(Br)cc1	none (no result: D1 allo mod, JNK3 blocker)
Cc1occc1C(=O)Nc1ccccc1C(=O)O	none
C/C(NC1CCCC1)=C(/C#N)C(N)=O	JNK3 blocker 31.9
Brc1cccc(-c2n[nH]c(-c3ccccc3)n2)c1	RORA act 83.0, SF1 activator 65.2
Cc1ccc2nc(CCc3nc4ccc(C)cc4o3)oc2c1	none
COc1ccc2oc(=O)c(-c3nc(C)cs3)cc2c1	SF1 activator 54.1 (no result: D1 allo mod, HEK293 NFkB inh)
O=C(Nc1ccc(S(=O)(=O)N2CCc3ccccc32)cc1)c1ccc2c(c1)OCO2	none
O=c1c2c3c(sc2nc2n1CCCC2)CCC3	none (no result: RORA act, SF1 activator, JNK3 blocker, HEK293 NFkB inh)
COn1c(SC2CCCCC2)nc2ccccc2c1=O	none (no result: D1 allo mod, HEK293 NFkB inh)
CN(C)c1ccc(-c2nn3c(C4CCCCC4)nnc3s2)cc1	none
Nc1ccc2oc(CCc3ccccc3)nc2c1	RORA act 144, SF1 activator 79
O=C(Cn1c(=O)c2c(ncn2C2CCCC2)n(Cc2ccccc2)c1=O)N1CCc2ccccc21	D1 allo mod -4.8
Cn1cccc1C(=O)OCc1cc(Cl)cc2c1OCOC2	SF1 activator 60 (no result: D1 allo mod)
Cc1nn(Cc2ccccc2Cl)c(C)c1C(=O)N1CCN(c2ccccc2)CC1	none
Cc1nc2cc(Cl)c(Cl)cc2nc1C	RORA act 88.8, SF1 activator 63.7
O=C(/C=C\Nc1ccc2c(c1)OCO2)c1ccccn1	D1 allo mod -7.98, HEK293 NFkB inh 48.0
O=C(O)CCSc1ccc2ccccc2n1	JNK3 blocker 27.9 (no result: HEK293 NFkB inh)
O=C(NC1=NCCS1)c1cc2ccccc2o1	D1 allo mod -4.6
COc1cc2c(cc1OC)C(c1cc(OC)c(OC)c(OC)c1)NCC2 (stereo not given)	none
O=C(NC1=NCCS1)c1cccs1	none
Cc1c(-n2cc(C(=O)O)c(=O)c3cc(F)c(N4CCCC4)c(F)c32)c(=O)n(-c2ccccc2)n1C	D1 allo mod 2.7 (no result: JNK3 blocker)
Cc1ccc(CN2CCN(CC(=O)NCc3ccc(Cl)cc3)C2=O)cc1	none (no result: JNK3 blocker)
Nc1cccc(-c2nc3ccc(N)cc3s2)c1	D1 allo mod -4.68
CCOC(=O)N1CCN(C(c2ccc(C)cc2)c2sc3nc(C)nn3c2O)CC1 (stereo not given)	none
O=C(Nc1cnc2ccccc2c1)c1cccnc1	RORA act 58, SF1 activator 75
COc1ccccc1N1CCN(C(=O)CN(c2ccccc2OC)S(=O)(=O)c2ccccc2)CC1	none (no result: D1 allo mod)
O=C(NCCCN1CCN(c2ccc(F)cc2)CC1)c1cccc(N2CCCC2=O)c1	D1 allo mod -6.09
C=CCNC(=O)C1CCN(c2nc(C)cc(-c3ccccc3)n2)CC1	SF1 activator 101.7
CCCC(=O)Nc1cc(-c2cn3cccnc3n2)ccc1OC	D1 allo mod -3.4 (no result: JNK3 blocker)
O=C(c1ccco1)N1CCn2c1nc1ccccc12	RORA act 62
